Bioassay records from PubChem.
PP1 inh: PP1-alpha phosphatase inhibitors, primary screen, counter-screen for PP5 inhibitor project, biochemical, fluorescence, OMFP substrate, single point; Serine/threonine-protein phosphatase PP1-alpha catalytic subunit (Homo sapiens), P62136; purified PP1alpha; inhibition, % at 6.7 µM; actives 0.9% (n = 320,000); AID 2235, 2010;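 active = inhibition above the mean inhibition of all tested compounds plus 3 SD, computed separately for each screening campaign, cut at about 15% in these data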
Target sequence (P62136 whole entry, looked up): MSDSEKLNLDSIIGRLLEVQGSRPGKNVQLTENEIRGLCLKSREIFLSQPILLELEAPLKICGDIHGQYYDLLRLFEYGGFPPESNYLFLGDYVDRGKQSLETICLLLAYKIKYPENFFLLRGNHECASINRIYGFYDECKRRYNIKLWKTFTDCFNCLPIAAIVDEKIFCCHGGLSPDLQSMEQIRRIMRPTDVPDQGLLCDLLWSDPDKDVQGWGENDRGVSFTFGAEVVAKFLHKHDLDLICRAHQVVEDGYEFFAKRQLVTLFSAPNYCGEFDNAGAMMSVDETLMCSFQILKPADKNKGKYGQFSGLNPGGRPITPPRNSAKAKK
PP5 primary: PP5 phosphatase inhibitors, primary screen, biochemical, fluorescence. Serine/threonine-protein phosphatase 5 (Homo sapiens), P53041. purified PP5c, OMFP substrate fluorescence. inhibition, % at 6.7 µM. actives 0.18% (n = 320,000);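 active = inhibition above the campaign's mean inhibition across all tested compounds plus 3 SD, cut at about 9.5% in these data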
procasp3 activ: activators of human procaspase-3 D3A mutant, primary screen, biochemical, absorbance, PC-3 D3A mutant, single concentration | AID 463141, 2010 | Caspase-3 (Homo sapiens), P42574 | activation, % at 8.5 µM | actives 0.11% (n = 330,000) | recombinant procaspase-3 D3A, Ac-DEVD-pNA absorbance 405 nm;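 active = activation above the mean of all tested compounds plus 3 SD, cut at about 21% in these data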
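Technique: 405 nm absorbance of p-nitroaniline, reads at 0 and 120 min; Test system: Procaspase-3 D3A mutant; Incubation: 1 h enzyme-compound preincubation, then 2 h substrate reaction, 25 °C; Repeats: singlicate, each compound tested once; Benchmarks: low control DMSO wells, high control DMSO plus 5 µM PC-3 D3A.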
procasp7 counter: procaspase-7 activators, primary screen, counter-screen for procaspase-3 activator project, biochemical, absorbance, HTS, human; AID 463210, 2010; Caspase-7 (Homo sapiens), P55210; actives 0.093% (n = 330,000); recombinant procaspase-7, Ac-DEVD-pNA absorbance 405 nm; D23A/D198A/D206A triple mutant, cannot self-cleave; scale: DMSO 0, 5 µM enzyme 100; activation, % at 8.5 µM;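 active = percent activation above the screen-wide mean plus 3 SD, cut at about 25% in these data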
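System: Uncleavable procaspase-7 mutant enzyme; Amount: 2 µM procaspase-7 mutant as dispensed; Schedule: 1 h compound preincubation, 2 h substrate cleavage, 25 °C; Measured by: 405 nm absorbance of p-nitroaniline; Evaluation: percent activation from buffer-corrected 0–120 min absorbance change; Control set: low DMSO alone, high DMSO plus 5 µM PC-7.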
Hits are given with their value. Rows were chosen to be rich in hits. Some 1.2% of all compounds tested hit in one or more screens of this group.

`CCOc1ccc(-n2c(SCC(=O)Nc3cc(C)on3)nc3c(c2=O)SCC3)cc1` gave PP1 inh inactive, PP5 primary inactive, procasp3 activ inactive and procasp7 counter inactive.
Screening O=C(c1ccccc1F)N(NC(=O)C(O)(c1ccccc1)c1ccccc1)c1ccccc1 returned PP1 inh 17, PP5 primary inactive, procasp3 activ inactive and procasp7 counter inactive.
Screening FC(F)(F)c1ccc(C2[C@H]3CN(Cc4cccnc4)[C@H](c4ccccc4)C34CC2(c2ccccc2)C4)cc1 (stereo partly specified) returned PP1 inh 16.3, PP5 primary inactive, procasp3 activ inactive and procasp7 counter inactive.
For Cc1ccc(C(=O)C2=C(O)C(=O)N(Cc3cccnc3)C2c2ccc(Cl)cc2)o1 (stereo unspecified) the results were PP1 inh 16, PP5 primary inactive, procasp3 activ inactive and procasp7 counter inactive.
Screening N=c1c2c(-c3ccccc3)c(-c3ccccc3)n(Cc3ccccc3)c2ncn1CCCn1ccnc1 returned PP1 inh 15.3, PP5 primary inactive, procasp3 activ inactive and procasp7 counter inactive.
For Cc1cc2cc(CNC(=O)Nc3cccc(Cl)c3)ccc2n1C the results were PP1 inh 16, PP5 primary inactive, procasp3 activ inactive and procasp7 counter inactive.
COc1cc(/C=N/Nc2nnc3c(n2)[nH]c2ccccc23)ccc1O was read as PP1 inh inactive, PP5 primary inactive, procasp3 activ inactive and procasp7 counter inactive.
For CN(C)C(CNC(=O)c1ccc2nccnc2c1)c1ccco1 (stereo unspecified) the results were procasp3 activ inactive and procasp7 counter inactive.
For CCOc1ccc(NC(=O)c2c[nH]n3c(=O)cc(C4CCN(C(=O)OC(C)(C)C)CC4)nc23)cc1 the results were PP1 inh 16.2, PP5 primary inactive, procasp3 activ inactive and procasp7 counter inactive.
Screening COc1cc(NC(=O)c2sc3ncn(CC(=O)N4CCCC(C)C4)c(=O)c3c2C)cc(OC)c1OC (stereo unspecified) returned PP1 inh 16.6, PP5 primary inactive, procasp3 activ inactive and procasp7 counter inactive.
`CC(=O)N1CCN(S(=O)(=O)c2ccc(S(=O)(=O)NCC(C)C)cc2)CC1` gave PP1 inh 16, PP5 primary inactive, procasp3 activ inactive and procasp7 counter inactive.
For O=C1OCCN1C(=O)[C@H]1[C@H](c2ccc(F)cc2)C(c2cccc(Cl)c2)=NN1c1ccccc1 the results were procasp3 activ inactive and procasp7 counter inactive.
CSc1ccccc1NC(=O)c1cc(-c2cccnc2)nc2ccc(Br)cc12 was read as PP1 inh 17.0, PP5 primary inactive, procasp3 activ inactive and procasp7 counter inactive.
Cc1cccc(OCc2nnc(-c3ccc(F)cc3)o2)c1 was read as PP1 inh inactive, PP5 primary inactive, procasp3 activ inactive and procasp7 counter inactive.
`CN(C)CCCN(C(=O)c1cc(-c2cccs2)nc2ccccc12)c1nc2c(F)cccc2s1` gave PP1 inh inactive, PP5 primary inactive, procasp3 activ inactive and procasp7 counter inactive.
Screening Cc1cc(NCCCn2ccnc2)n2nc(C)c(-c3ccccc3)c2n1 returned PP1 inh inactive, PP5 primary inactive, procasp3 activ inactive and procasp7 counter inactive.
For COc1ccc(/C=N/NC(=O)c2nc(-c3ccccc3)n(-c3ccccc3)n2)c(O)c1 the results were PP1 inh 16, PP5 primary inactive, procasp3 activ inactive and procasp7 counter inactive.
Screening CC(=O)NC(CC(=O)NNC(=O)c1cccs1)c1ccccc1 (stereo unspecified) returned PP1 inh inactive, PP5 primary inactive, procasp3 activ inactive and procasp7 counter inactive.
Cc1nc(SC(C)C(=O)NCC2CCCO2)c2cc(-c3ccccc3)sc2n1 (stereo unspecified) was read as PP1 inh inactive, PP5 primary inactive, procasp3 activ inactive and procasp7 counter inactive.
For N#C/C(=C/c1cn(-c2ccccc2)nc1-c1cccc(S(=O)(=O)N2CCOCC2)c1)C(=O)NCc1ccco1 the results were PP1 inh inactive, PP5 primary inactive, procasp3 activ inactive and procasp7 counter inactive.
